In ChEMBL document CHEMBL3352716 (ACS Med Chem Lett, 2014):

Assays:
MCF7 = experiment: Antiproliferative activity against human MCF7 cells assessed as growth inhibition after 72 hrs by MTT assay; format: functional, cell-based; settings: MCF7, 72 h
In short: (§1)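 MTT proliferation assay on human K562 leukaemia, MCF-7 breast adenocarcinoma, Bel-7402 hepatocellular carcinoma and MGC-803 gastric cancer cells. Drug exposure 72 h. IC50 is the concentration inhibiting 50% of cell growth. Means ± SD, n = 3.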

MGC-803 = experiment: Antiproliferative activity against human MGC803 cells assessed as growth inhibition after 72 hrs by MTT assay; format: functional, cell-based; settings: MGC-803, 72 h; in short: as §1
[1] = Antiproliferative activity against human Bel7402 cells assessed as growth inhibition after 72 hrs by MTT assay; format: functional, cell-based; settings: Bel-7402, 72 h; in short: as §1
K562 = experiment: Antiproliferative activity against human K562 cells assessed as growth inhibition after 72 hrs by MTT assay; format: functional, cell-based; settings: K562, 72 h; in short: as §1
[2] = Anticancer activity against ABCG2-overexpressing human NCI-H460/MX20 cells by MTT assay; format: functional, cell-based
In short: (§2)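 MTT cytotoxicity run on paired parental and transporter-overexpressing lines: SW620 vs ABCB1-overexpressing SW620/AD300, and NCI-H460 vs ABCG2-overexpressing NCI-H460/MX20. IC50 is the concentration inhibiting 50% of cell growth. Concentrations tested up to 100 μM.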

[3] = Anticancer activity against human Bel7402 cells assessed as growth inhibition by MTT assay; format: functional, cell-based; settings: Bel-7402
In short: (§3)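 Toxicity compared on human normal liver L-02 cells and human liver cancer Bel-7402 cells run side by side. Survival curves by MTT after 72 h treatment. IC50 is the concentration inhibiting 50% of cell growth.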

Bel-7402 [4] = experiment: Selectivity index, ratio of IC50 for human L02 cells to ratio of IC50 for human Bel-7402 cells; format: functional
In short: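 Selectivity index is IC50 on normal L-02 liver cells divided by IC50 on Bel-7402 tumour cells. Both IC50 values come from MTT survival curves after 72 h exposure.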

NCI-H460 = experiment: Anticancer activity against human NCI-H460 cells by MTT assay; format: functional, cell-based; in short: as §2
[5] = Anticancer activity against ABCB1-overexpressing human SW620/AD300 cells by MTT assay; format: functional, cell-based; settings: SW-620; in short: as §2
[6] = Cytotoxicity against human L02 cells by MTT assay; format: cell-based; in short: as §3
SW-620 = experiment: Anticancer activity against human SW620 cells by MTT assay; format: functional, cell-based; in short: as §2
Bel-7402 [7] = experiment: Induction of apoptosis in human Bel7402 cells assessed as late apoptotic cells after 48 hrs at 0.125 uM by Annexin V/propidium iodide staining-based flow cytometric analysis (reference value: 5.21%); format: functional
[8] = Cell cycle arrest in human Bel7402 cells assessed as cells at G1 phase at 0.125 uM after 48 hrs by propidium iodide staining-based flow cytometric analysis (reference value: 39.66%); format: functional; settings: Bel-7402
Bel-7402 [9] = experiment: Induction of apoptosis in human Bel7402 cells assessed as early apoptotic cells after 48 hrs at 0.125 uM by Annexin V/propidium iodide staining-based flow cytometric analysis (reference value: 0.64%); format: functional
[10] = Cell cycle arrest in human Bel7402 cells assessed as cells at S phase at 0.125 uM after 48 hrs by propidium iodide staining-based flow cytometric analysis (reference value: 40.82%); format: functional; settings: Bel-7402
[11] = Cell cycle arrest in human Bel7402 cells assessed as cells at G2 phase at 0.5 uM after 48 hrs by propidium iodide staining-based flow cytometric analysis (reference value: 19.52%); format: functional; settings: Bel-7402
Bel-7402 [12] = experiment: Induction of apoptosis in human Bel7402 cells after 48 hrs by Annexin V/propidium iodide staining-based flow cytometric analysis; format: functional, cell-based
Bel-7402 [13] = experiment: Induction of apoptosis in human Bel7402 cells assessed as early apoptotic cells after 48 hrs at 0.5 uM by Annexin V/propidium iodide staining-based flow cytometric analysis (reference value: 0.64%); format: functional
Bel-7402 [14] = experiment: Induction of apoptosis in human Bel7402 cells assessed as necrotic cells after 48 hrs at 0.25 uM by Annexin V/propidium iodide staining-based flow cytometric analysis (reference value: 1.99%); format: functional
Bel-7402 [15] = experiment: Induction of apoptosis in human Bel7402 cells assessed as viable cells after 48 hrs at 0.125 uM by Annexin V/propidium iodide staining-based flow cytometric analysis (reference value: 92.80%); format: functional; settings: Bel-7402, 48 h, read-out: Activity
[16] = Cell cycle arrest in human Bel7402 cells assessed as cells at G1 phase at 0.5 uM after 48 hrs by propidium iodide staining-based flow cytometric analysis (reference value: 39.66%); format: functional; settings: Bel-7402
Bel-7402 [17] = experiment: Induction of apoptosis in human Bel7402 cells assessed as necrotic cells after 48 hrs at 0.5 uM by Annexin V/propidium iodide staining-based flow cytometric analysis (reference value: 1.99%); format: functional
[18] = Cell cycle arrest in human Bel7402 cells assessed as cells at S phase at 0.5 uM after 48 hrs by propidium iodide staining-based flow cytometric analysis (reference value: 40.82%); format: functional; settings: Bel-7402
[19] = Cell cycle arrest in human Bel7402 cells assessed as cells at G2 phase at 0.125 uM after 48 hrs by propidium iodide staining-based flow cytometric analysis (reference value: 19.52%); format: functional; settings: Bel-7402
Bel-7402 [20] = experiment: Induction of apoptosis in human Bel7402 cells assessed as early apoptotic cells after 48 hrs at 0.25 uM by Annexin V/propidium iodide staining-based flow cytometric analysis (reference value: 0.64%); format: functional
Bel-7402 [21] = experiment: Induction of apoptosis in human Bel7402 cells assessed as viable cells after 48 hrs at 0.5 uM by Annexin V/propidium iodide staining-based flow cytometric analysis (reference value: 92.80%); format: functional; settings: Bel-7402, 48 h, read-out: Activity
[22] = Cell cycle arrest in human Bel7402 cells assessed as cells at S phase at 0.25 uM after 48 hrs by propidium iodide staining-based flow cytometric analysis (reference value: 40.82%); format: functional; settings: Bel-7402
Bel-7402 [23] = experiment: Induction of apoptosis in human Bel7402 cells assessed as late apoptotic cells after 48 hrs at 0.25 uM by Annexin V/propidium iodide staining-based flow cytometric analysis (reference value: 5.21%); format: functional
Bel-7402 [24] = experiment: Induction of apoptosis in human Bel7402 cells assessed as late apoptotic cells after 48 hrs at 0.5 uM by Annexin V/propidium iodide staining-based flow cytometric analysis (reference value: 5.21%); format: functional
Bel-7402 [25] = experiment: Induction of apoptosis in human Bel7402 cells assessed as viable cells after 48 hrs at 0.25 uM by Annexin V/propidium iodide staining-based flow cytometric analysis (reference value: 92.80%); format: functional; settings: Bel-7402, 48 h, read-out: Activity
[26] = Cell cycle arrest in human Bel7402 cells assessed as cells at G2 phase at 0.25 uM after 48 hrs by propidium iodide staining-based flow cytometric analysis (reference value: 19.52%); format: functional; settings: Bel-7402
Bel-7402 [27] = experiment: Induction of apoptosis in human Bel7402 cells assessed as necrotic cells after 48 hrs at 0.125 uM by Annexin V/propidium iodide staining-based flow cytometric analysis (reference value: 1.99%); format: functional
[28] = Cell cycle arrest in human Bel7402 cells assessed as cells at G1 phase at 0.25 uM after 48 hrs by propidium iodide staining-based flow cytometric analysis (reference value: 39.66%); format: functional; settings: Bel-7402

`C=C1C(=O)[C@]23[C@H](OC(=O)CCC(=O)N[C@@H](Cc4ccc(N(CCCl)CCCl)cc4)C(=O)OC)[C@H]1CC[C@H]2[C@@]12CO[C@@]3(O)[C@@H](O)[C@@H]1C(C)(C)CCC2=O` gave an IC50 (MCF7) of 2880 nM, an IC50 (MGC-803) of 3.39 µM and an IC50 [1] of 1410 nM. The IC50 (K562) was 1660 nM.

`C=C1C(=O)[C@]23[C@H](OC(=O)CCCc4ccc(N(CCCl)CCCl)cc4)[C@H]1CC[C@H]2[C@@]12CO[C@@]3(O)[C@@H](O)[C@@H]1C(C)(C)CCC2=O` showed an IC50 (MCF7) of 2250 nM, an IC50 (MGC-803) of 3.95 µM and an IC50 [1] of 2530 nM. For the same molecule, the IC50 (K562) was 2370 nM.

Work on `C=C1C(=O)[C@]23[C@H](OC(=O)c4ccc(N(CCCl)CCCl)cc4)[C@H]1CC[C@H]2[C@@]12CO[C@@]3(O)[C@@H](O)[C@@H]1C(C)(C)CC[C@@H]2OC(C)=O` yielded an IC50 (MCF7) of 910 nM, an IC50 (MGC-803) of 3.76 µM and an IC50 [1] of 2410 nM. The IC50 (K562) was 1350 nM.

For `C=C1C(=O)[C@]23[C@H](OC(=O)CCC(=O)N[C@@H](Cc4ccc(N(CCCl)CCCl)cc4)C(=O)OC)[C@H]1CC[C@H]2[C@@]12CO[C@@]3(O)[C@@H](O)[C@@H]1C(C)(C)CC[C@@H]2OC(C)=O`, the IC50 (MCF7) was 3630 nM, the IC50 (MGC-803) was 4.71 µM and the IC50 [1] was 2560 nM. It also gave an IC50 (K562) of 1730 nM.

In the case of `C=C1C(=O)[C@]23[C@H](O)[C@H]1CC[C@H]2[C@@]12CO[C@]3(O)[C@@H](O)[C@@H]1C(C)(C)CC[C@@H]2O` [ORIDONIN], the IC50 [2] is reported as 21.7 µM, the IC50 [3] is reported as 7.48 µM and the “Ratio IC50” value (Bel-7402 [4]) is reported as 2.38. The IC50 (NCI-H460) was 17.1 µM, the IC50 [5] was 4.67 µM and the IC50 [6] was 17.8 µM. It also gave an IC50 (SW-620) of 6.26 µM.

`C=C1C(=O)[C@]23[C@H](OC(=O)CCCC(=O)N[C@@H](Cc4ccc(N(CCCl)CCCl)cc4)C(=O)OC)[C@H]1CC[C@H]2[C@@]12CO[C@@]3(O)[C@@H](O)[C@@H]1C(C)(C)CC[C@@H]2O` gave an IC50 (MCF7) of 12900 nM, an IC50 (MGC-803) of 6.92 µM and an IC50 [1] of 7910 nM. It also gave an IC50 (K562) of 5740 nM.

With `C=C1C(=O)[C@]23[C@H](OC(=O)c4ccc(N(CCCl)CCCl)cc4)[C@H]1CC[C@H]2[C@@]12CO[C@@]3(O)[C@@H](O)[C@@H]1C(C)(C)CC[C@@H]2O` the IC50 [2] was 2.91 µM, the Activity (Bel-7402 [7]) was 10.77% and the Activity [8] was 45.6%. It also gave an Activity (Bel-7402 [9]) of 1.11%, an IC50 [3] of 0.5 µM and an IC50 (MCF7) of 680 nM. For the same molecule, the “Ratio IC50” value (Bel-7402 [4]) was 8.06, the Activity [10] was 41.3% and the IC50 (MGC-803) was 1.09 µM. The Activity [11] was 4.46%, the Activity (Bel-7402 [12]) was “Dose-dependent effect” and the Activity (Bel-7402 [13]) was 10.53%. The Activity (Bel-7402 [14]) was 1.23%, the viability at 0.125 µM (Bel-7402 [15]) was 87.1% and the Activity [16] was 52%. The Activity (Bel-7402 [17]) was 1.29%, the Activity [18] was 43.6% and the Activity [19] was 13%. The Activity (Bel-7402 [20]) was 3.14%, the viability at 0.5 µM (Bel-7402 [21]) was 50.7% and the IC50 (NCI-H460) was 2.35 µM. The IC50 [5] was 1.86 µM, the Activity [22] was 44.8% and the Activity (Bel-7402 [23]) was 19.85%. For the same molecule, the Activity (Bel-7402 [24]) was 37.51%, the IC50 [6] was 4.03 µM and the viability at 0.25 µM (Bel-7402 [25]) was 75.8%. The IC50 [1] was 500 nM, the Activity [26] was 9.98% and the IC50 (K562) was 1120 nM. The IC50 (SW-620) was 1.96 µM, the Activity (Bel-7402 [27]) was 2.12% and the Activity [28] was 45.2%.
